Measurements published in PMC5346068 (ACS infectious diseases, 2017).
≈ marks a conversion by molar mass, not a printed value. Entries after “also recorded” stand apart in the source; their conditions may differ.

How the values were obtained:
[1] = Human plasma protein binding; format: in vitro ADME
1433-resistant T. brucei = assay: microbe, parasite or virus in culture; format: cell-based, Trypanosoma brucei; conditions: for EC50: Trypanosoma brucei, read-out: 1433 resistant EC50; for 1433 resistant EC50 / WT EC50: fold shift resistant vs wild-type
T. brucei rhodesiense = T. brucei rhodesiense mouse model of HAT; cited from earlier work
[2] = MRC5-SV2 human lung cell toxicity; format: cell-based; conditions: MRC5-SV2 human lung cells
logD 7.4 = format: physicochemical; conditions: pH 7.4
Rat hepatocyte clearance = format: in vitro ADME; conditions: rat hepatocytes
[3] = test system: T. b. brucei (GVR 35 strain); assay: Murine CNS infection model; format: in vivo, mouse; conditions: tail blood; for mice with no detectable parasitemia, day 28: 1 at 20 mg/kg/day days 21-25, Berenil single 40 mg/kg day 21
Outline: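 Mice were infected on day 0 with T. b. brucei GVR 35, in two groups of 5, and checked for parasitemia on day 14. The control group got a single 40 mg/kg Berenil dose on day 21, then vehicle (DMSO in PBS) on days 22–25. The treated group got test compound at 20 mg/kg/day on days 21–25 and again on days 28–32. Tail blood was examined on days 14, 28, 35, 39 and 43.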

[4] = Mouse plasma and brain pharmacokinetics; format: in vivo, female BALB/c mice; conditions: female, BALB/c, brain, ip, 10 mg/kg
Outline: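 Female BALB/c mice received a single intraperitoneal 10 mg/kg dose of test compound. Drug levels were measured in plasma and brain, and the brain-to-plasma ratio and brain concentration were taken at the 24 h time point.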

Aqueous solubility = format: physicochemical
T. brucei MetRS = molecular target: T1, T. brucei MetRS (Trypanosoma brucei brucei, UniProt Q38C91); assay: T. brucei MetRS inhibition assay; format: biochemical
T1 sequence (Q38C91 1-773): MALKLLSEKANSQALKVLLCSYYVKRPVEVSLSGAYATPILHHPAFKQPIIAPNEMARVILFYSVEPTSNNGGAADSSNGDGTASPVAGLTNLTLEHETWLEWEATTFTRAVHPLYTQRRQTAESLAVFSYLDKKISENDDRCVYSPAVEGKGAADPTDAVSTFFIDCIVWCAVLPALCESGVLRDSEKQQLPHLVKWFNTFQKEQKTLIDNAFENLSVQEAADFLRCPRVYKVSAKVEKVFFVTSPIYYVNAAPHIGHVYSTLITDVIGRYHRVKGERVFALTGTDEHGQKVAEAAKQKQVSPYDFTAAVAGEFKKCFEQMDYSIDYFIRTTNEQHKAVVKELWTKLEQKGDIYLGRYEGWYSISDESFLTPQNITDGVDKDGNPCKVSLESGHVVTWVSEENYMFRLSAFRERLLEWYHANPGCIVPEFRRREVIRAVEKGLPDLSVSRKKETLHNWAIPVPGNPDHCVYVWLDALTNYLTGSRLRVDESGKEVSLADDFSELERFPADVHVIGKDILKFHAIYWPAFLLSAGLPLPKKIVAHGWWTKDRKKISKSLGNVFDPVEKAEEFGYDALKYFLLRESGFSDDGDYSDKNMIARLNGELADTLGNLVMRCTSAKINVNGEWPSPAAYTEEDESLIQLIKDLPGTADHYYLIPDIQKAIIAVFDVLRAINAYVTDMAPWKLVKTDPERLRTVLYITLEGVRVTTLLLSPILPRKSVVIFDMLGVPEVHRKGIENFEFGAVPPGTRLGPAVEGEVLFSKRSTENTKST

wild-type T. brucei = assay: Wild-type T. brucei growth inhibition assay; format: cell-based; conditions: Trypanosoma brucei, read-out: WT EC50
[5] = Human liver microsome clearance; format: in vitro ADME; conditions: liver microsomes
T. brucei = T. brucei in vitro growth inhibition; format: cell-based; conditions: Trypanosoma brucei, read-out: T. brucei EC50

| Structure (SMILES) | fraction unbound [1] | EC50 (1433-resistant T. brucei) | 1433 resistant EC50 / WT EC50 (1433-resistant T. brucei) | efficacy in bloodstream infection mouse model (T. brucei rhodesiense) | EC50 [2] | logD (logD 7.4) | Rat Hepatocyte Clint (Rat hepatocyte clearance) | mice with no detectable parasitemia, day 28 [3] | parasitemia, day 39 [3] | concentration at 24 h [4] | solubility (Aqueous solubility) | IC50 (T. brucei MetRS) | EC50 (wild-type T. brucei) | microsomal CLint [5] | EC50 (T. brucei) | mice showing a relapse, day 43 ([3]; day 43, group of 5 mice) | T. brucei MetRS inhibition (T. brucei MetRS; up to 10 µM) |
| --- | --- | --- | --- | --- | --- | --- | --- | --- | --- | --- | --- | --- | --- | --- | --- | --- | --- |
| OCCn1c(CNCCCNc2nc3ccccc3[nH]2)cc2c(Cl)cc(Cl)cc21 [Compound 1, 2-(2-(((3-((1H–Benzo[d]imidazol-2-yl)amino)propyl)amino)methyl)-4,6-dichloro-1H–indol-1-yl)ethan-1-ol] | < 0.001 | 14 ± 1 nM | 108 | cured a bloodstream infection | 12000 nM | 4 | 24.9 µL/min/10^6 | 3/5 | full relapse of parasites in the blood | 31.6 ng/g | 6.33 µM (≈ 2.74 µg/mL) | < 25 nM | 0.13 ± 0.01 nM | 24 µL/min/mg | 0.96 nM | – | – |
| CC(=O)NCC(=O)O.CC(=O)NCC(=O)O.N=C(N)c1ccc(N=NNc2ccc(C(=N)N)cc2)cc1 [Berenil] | – | – | – | – | – | – | – | no detectable levels of parasitemia | no detectable levels of parasitemia | – | – | – | – | – | – | 2 | – |
| N=C(N)c1ccc(OCCCCCOc2ccc(C(=N)N)cc2)cc1 [Pentamidine, reference compound] | – | 1.1 ± 0.1 nM | 0.73 | – | – | – | – | – | – | – | – | – | 1.5 ± 0.2 nM | – | – | – | no T. brucei MetRS inhibition; also recorded: does not inhibit T. brucei MetRS |
